The nature of data set [1]: melting temperature; fluorescence melt of hairpins on a sequencing array, two-state fit, raised by 9.35 °C to match UV melts. The conditions noted are these: sodium 0.088 M. The procedure, abridged: (§1)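 Bootstrapped two-state fits yielded melting temperature and folding enthalpy for library hairpins. Cy3 fluorescence, with annealed Cy3 and quencher oligos, was imaged on a sequenced MiSeq flow cell in 50 mM Na-HEPES pH 8.0, 25 mM NaCl in 2.5 °C steps up to 60 °C, and normalised to pre-quench Cy3 and to control constructs. Four replicates were combined by inverse variance, and fitted temperatures were raised by 9.35 °C to match UV melts.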

Data set [2] can be described thus: folding enthalpy; higher = less favourable; fluorescence melt of hairpins on a sequencing array, two-state fit. The following applies: sodium 0.088 M. The procedure, abridged:
as §1

Turning to GATCAGGAGACTGATC ((((((....)))))), the Tm in data set [1] was 51.3 °C. For the same sequence, the folding enthalpy in data set [2] is -37.6 kcal/mol.
The matching figures for GATCAGGAGTCTGATC ((((((....)))))): 48.2 °C and -38.7 kcal/mol.
The matching figures for GATCAGGCAACTGATC ((((((....)))))): 60.6 °C and -37.6 kcal/mol.
GATCAGGCCCTGATC ((((((...)))))): the Tm in data set [1] turned out to be 50.1 °C. For the same sequence, in data set [2], the folding enthalpy is -33.9 kcal/mol.
Regarding GATCAGGCCGCTGATC ((((((....)))))), the Tm in data set [1] was 51.8 °C. Moreover, the folding enthalpy in data set [2] is -41.3 kcal/mol.
Turning to GATCAGGCGACTGATC ((((((....)))))), the Tm in data set [1] came to 56.4 °C. Besides, in data set [2], the folding enthalpy is -36.8 kcal/mol.
With GATCAGGCGCTGATC ((((((...)))))), the Tm in data set [1] stood at 47.9 °C. For the same sequence, the folding enthalpy in data set [2] was -33.8 kcal/mol.
GATCAGGGAAACCTGACC (.(((((....))))).): the Tm in data set [1] was determined as 36.3 °C. For the same sequence, the folding enthalpy in data set [2] is -17.2 kcal/mol.
The matching figures for GATCAGGGAAACCTGGTC ((.((((....)))).)): 47.4 °C and -29.2 kcal/mol.
For GATCAGGGCTCTGATC ((((((....)))))), the Tm in data set [1] was determined as 55.1 °C. Further, the folding enthalpy in data set [2] is -38.8 kcal/mol.
For GATCAGGGGACTGATC ((((((....)))))), in that order: 53.8 °C and -32.5 kcal/mol.
For GATCAGGTAACTGATC ((((((....)))))), in that order: 57.1 °C and -39.9 kcal/mol.
For GATCAGGTAGCTGATC ((((((....)))))), in that order: 53.4 °C and -39.7 kcal/mol.
Turning to GATCAGGTCCCTGATC ((((((....)))))), the Tm in data set [1] was found to be 54.6 °C. Moreover, the folding enthalpy in data set [2] was -39 kcal/mol.
The matching figures for GATCAGGTGCTGATC ((((((...)))))): 48.6 °C and -39 kcal/mol.
The matching figures for GATCAGTATTCTGATC ((((((....)))))): 51 °C and -39.1 kcal/mol.
The matching figures for GATCAGTCAACTGATC ((((((....)))))): 50.9 °C and -37.6 kcal/mol.
Consider GATCAGTCCACTGATC ((((((....)))))), for which the Tm in data set [1] was 54.3 °C. Also, the folding enthalpy in data set [2] is -37.6 kcal/mol.
In the case of GATCAGTCGTCTGATC ((((((....)))))), the Tm in data set [1] turned out to be 52.3 °C. In addition, the folding enthalpy in data set [2] is -36.5 kcal/mol.
The matching figures for GATCAGTCTCTGATC ((((((...)))))): 50.7 °C and -40.3 kcal/mol.
The matching figures for GATCAGTCTGCTGATC ((((((....)))))): 52.7 °C and -41.6 kcal/mol.
The matching figures for GATCAGTGACTGATC ((((((...)))))): 48.7 °C and -26.2 kcal/mol.
Consider GATCAGTGCCTGATC ((((((...)))))), for which the Tm in data set [1] turned out to be 49 °C. For the same sequence, in data set [2], the folding enthalpy was -22.5 kcal/mol.
Consider GATCAGTGGCCTGATC ((((((....)))))), for which, in data set [1], the Tm amounted to 50.6 °C. For the same sequence, the folding enthalpy in data set [2] was -36 kcal/mol.
As to GATCAGTGGTCTGATC ((((((....)))))), the Tm in data set [1] turned out to be 51.6 °C. In data set [2], the folding enthalpy was -35.7 kcal/mol.
For GATCAGTGTCCTGATC ((((((....)))))), in that order: 49.6 °C and -36.2 kcal/mol.
For GATCAGTGTCTGATC ((((((...)))))), in that order: 50 °C and -34.8 kcal/mol.
The matching figures for GATCAGTTCGCTGATC ((((((....)))))): 54.1 °C and -44.9 kcal/mol.
Turning to GATCAGTTTCCTGATC ((((((....)))))), in data set [1], the Tm stood at 50.9 °C. The folding enthalpy in data set [2] was -35 kcal/mol.
For GATCAGTTTGCTGATC ((((((....)))))), in that order: 53.8 °C and -44.1 kcal/mol.
In the case of GATCATAAACATGATC ((((((....)))))), the Tm in data set [1] was found to be 43.1 °C. Further, the folding enthalpy in data set [2] is -31 kcal/mol.
As for GATCATAACATGATC ((((((...)))))), in data set [1], the Tm came out at 50.3 °C. The folding enthalpy in data set [2] was -37 kcal/mol.
For GATCATAACTATGATC ((((((....)))))), in that order: 48 °C and -35.8 kcal/mol.
For GATCATACATATGATC ((((((....)))))), the Tm in data set [1] was found to be 47.7 °C. The folding enthalpy in data set [2] is -40.7 kcal/mol.
Consider GATCATACGAATGATC ((((((....)))))), for which, in data set [1], the Tm stood at 44.7 °C. Also, in data set [2], the folding enthalpy is -34.4 kcal/mol.
For GATCATACGATGATC ((((((...)))))), in that order: 46.9 °C and -29.4 kcal/mol.
For the sequence GATCATACTAATGATC ((((((....)))))), in data set [1], the Tm came out at 46.8 °C. Besides, in data set [2], the folding enthalpy was -34.9 kcal/mol.
The matching figures for GATCATAGAGATGATC ((((((....)))))): 44.5 °C and -30.1 kcal/mol.
Turning to GATCATAGCATGATC ((((((...)))))), in data set [1], the Tm was 49.9 °C. Moreover, the folding enthalpy in data set [2] is -37 kcal/mol.
For GATCATATAATGATC ((((((...)))))), in that order: 49 °C and -31.6 kcal/mol.
Regarding GATCATATTTATGATC ((((((....)))))), in data set [1], the Tm came out at 50.3 °C. In addition, in data set [2], the folding enthalpy is -41.2 kcal/mol.
With GATCATCAATATGATC ((((((....)))))), the Tm in data set [1] was determined as 45 °C. The folding enthalpy in data set [2] was -35 kcal/mol.
For GATCATCAGAATGATC ((((((....)))))), in that order: 46.9 °C and -22.6 kcal/mol.
Take GATCATCAGTATGATC ((((((....)))))): the Tm in data set [1] was 45.8 °C. For the same sequence, in data set [2], the folding enthalpy was -29.4 kcal/mol.
For GATCATCATGATGATC ((((((....)))))), in that order: 53.8 °C and -38 kcal/mol.
On to GATCATCCAATGATC ((((((...)))))), for which, in data set [1], the Tm was 46.9 °C. The folding enthalpy in data set [2] was -31.4 kcal/mol.
The matching figures for GATCATCCCATGATC ((((((...)))))): 50.4 °C and -38.4 kcal/mol.
As for GATCATCCCGATGATC ((((((....)))))), in data set [1], the Tm came to 52.1 °C. For the same sequence, in data set [2], the folding enthalpy was -51.9 kcal/mol.
On to GATCATCCGGATGATC ((((((....)))))), for which the Tm in data set [1] came to 54.8 °C. The folding enthalpy in data set [2] was -52.5 kcal/mol.
In the case of GATCATCGATATGATC ((((((....)))))), the Tm in data set [1] turned out to be 45.3 °C. For the same sequence, the folding enthalpy in data set [2] is -29.4 kcal/mol.
For GATCATCGCAATGATC ((((((....)))))), the Tm in data set [1] was 48.3 °C. In addition, in data set [2], the folding enthalpy was -39.1 kcal/mol.
On to GATCATCGGAATGATC ((((((....)))))), for which, in data set [1], the Tm is 45.8 °C. In addition, the folding enthalpy in data set [2] is -38.9 kcal/mol.
Turning to GATCATCGTTATGATC ((((((....)))))), the Tm in data set [1] worked out at 47.2 °C. Besides, the folding enthalpy in data set [2] was -32.4 kcal/mol.
For GATCATCTAATGATC ((((((...)))))), in that order: 47.2 °C and -34.5 kcal/mol.
As for GATCATCTATATGATC ((((((....)))))), the Tm in data set [1] was 47.9 °C. The folding enthalpy in data set [2] is -36.2 kcal/mol.
With GATCATCTCATGATC ((((((...)))))), in data set [1], the Tm is 50 °C. The folding enthalpy in data set [2] is -37.7 kcal/mol.
Regarding GATCATCTCCATGATC ((((((....)))))), the Tm in data set [1] amounted to 46.8 °C. For the same sequence, in data set [2], the folding enthalpy is -32.9 kcal/mol.
GATCATCTCGATGATC ((((((....)))))): the Tm in data set [1] worked out at 54.6 °C. Moreover, the folding enthalpy in data set [2] is -50.6 kcal/mol.
Take GATCATCTTCATGATC ((((((....)))))): in data set [1], the Tm is 47.3 °C. Besides, the folding enthalpy in data set [2] is -37.2 kcal/mol.
With GATCATCTTGATGATC ((((((....)))))), the Tm in data set [1] came to 57.2 °C. Further, the folding enthalpy in data set [2] was -43.4 kcal/mol.
GATCATGAAGATGATC ((((((....)))))): the Tm in data set [1] worked out at 50.3 °C. In addition, the folding enthalpy in data set [2] was -34.9 kcal/mol.
Take GATCATGAGAATGATC ((((((....)))))): the Tm in data set [1] amounted to 49.7 °C. Moreover, in data set [2], the folding enthalpy was -36.5 kcal/mol.
For GATCATGAGTATGATC ((((((....)))))), the Tm in data set [1] was determined as 46.7 °C. Further, the folding enthalpy in data set [2] is -31.1 kcal/mol.
The matching figures for GATCATGCTGATGATC ((((((....)))))): 47.3 °C and -38.5 kcal/mol.
Take GATCATGGAAACATGACC (.(((((....))))).): the Tm in data set [1] came to 36.1 °C. In data set [2], the folding enthalpy was -17.4 kcal/mol.
Turning to GATCATGGAATGATC ((((((...)))))), the Tm in data set [1] was found to be 56.5 °C. Besides, the folding enthalpy in data set [2] was -39.3 kcal/mol.
For GATCATGGAGATGATC ((((((....)))))), in that order: 49.7 °C and -37.5 kcal/mol.
The matching figures for GATCATGGGAATGATC ((((((....)))))): 51.8 °C and -36.8 kcal/mol.
The matching figures for GATCATGGGTATGATC ((((((....)))))): 46.7 °C and -34.6 kcal/mol.
Turning to GATCATGTGATGATC ((((((...)))))), the Tm in data set [1] was 47.2 °C. Besides, in data set [2], the folding enthalpy is -31.4 kcal/mol.
The matching figures for GATCATGTTCATGATC ((((((....)))))): 52.5 °C and -43.1 kcal/mol.
The matching figures for GATCATTAAAATGATC ((((((....)))))): 45.2 °C and -29.5 kcal/mol.
The matching figures for GATCATTACATGATC ((((((...)))))): 50.2 °C and -33.8 kcal/mol.
In the case of GATCATTACCATGATC ((((((....)))))), the Tm in data set [1] amounted to 46.8 °C. In addition, the folding enthalpy in data set [2] was -35.3 kcal/mol.
For GATCATTAGGATGATC ((((((....)))))), in that order: 47.8 °C and -35.3 kcal/mol.
For GATCATTAGTATGATC ((((((....)))))), in that order: 45.2 °C and -31.8 kcal/mol.

Values taken from the array DNA melting data of Ke et al. (doi:10.1101/2024.01.08.574731).
